Assay results from different studies.
Compare with care: the assays were run in different laboratories.
Target: Wee1-like protein kinase 2 (WEE2, Homo sapiens, UniProt P0C1S8)

Nc1ncc2c(n1)-c1c([nH]c3ccc(C#CC4CC4)cc13)CCCC2  remaining binding (binding; competition with immobilised ligand; 1 µM): 98%
O=C(Nc1cnc(Oc2ccc(F)cc2)nc1)N1CCc2ncccc2[C@@H]1c1ccc(F)cc1  remaining binding (cell-free assay; competition with immobilised ligand; 1 µM): 95%
FC(F)(F)Oc1cccc(-c2cnc3ccc(-c4ccncc4)nn23)c1  remaining binding (binding; competition with immobilised ligand; 5 µM): 86%
CCc1ccccc1C(=O)Nc1n[nH]c2c(C)c(F)c(C3C(C#N)=C(C)N(C)C(C)=C3C#N)cc12  remaining binding (cell-free assay; competition with immobilised ligand; 1 µM): 82%
C[C@@H]1CCN(c2nccc(-c3cnn4ncccc34)n2)C1  remaining binding (binding; 1 µM): 87%
Cc1cnc(Nc2ccc(C(=O)N3CCC(N4CCCC4)CC3)cc2)nc1-c1cc2ccccc2s1  remaining binding (binding; competition with immobilised ligand; 1 µM): 15%
CN(CCCC(F)(F)F)c1nccc(-c2cnn3ncccc23)n1  remaining binding (binding; 1 µM): 97%
O=C(c1ccc(Nc2ncc(Cl)c(-c3ccc(Cl)s3)n2)cc1)N1CCC(N2CCCC2)CC1  remaining binding (binding; competition with immobilised ligand; 1 µM): 8.4%
C[C@@H](c1ccc(-n2cnc3c(N)ncnc32)cc1)N1CCc2nn(C)c(Cc3ccccc3)c2C1=O  remaining binding (binding; competition with immobilised ligand; 0.1 µM): 92%
N[C@H]1CCN(c2nccc(-c3cnn4ncccc34)n2)C1  remaining binding (binding; 1 µM): 100%
COc1ncc2cc3ccccc3nc2c1C#N  remaining binding (cell-free assay; competition with immobilised ligand; 5 µM): 100%
CC1CCCN1c1nccc(-c2cnn3ncccc23)n1 (stereo not drawn)  remaining binding (binding; 1 µM): 100%
O=C(Nc1c[nH]nc1C(=O)NC1CCNCC1)c1cc(F)cc(F)c1  remaining binding (binding; competition with immobilised ligand; 1 µM): 100%
CCCCN(CCCC)C(=O)CN1C[C@@H](c2cc(OC)c3c(c2)OCO3)[C@H](C(=O)O)[C@H]1CC(C)(C)CCC  remaining binding (cell-free assay; competition with immobilised ligand; 1 µM): 89.1%
COc1cnc(Nc2cccc(S(N)(=O)=O)c2)nc1N1CCN(c2ccccc2)CC1  remaining binding (binding; competition with immobilised ligand; 1 µM): 96%
COc1cccc(CNC(=O)c2nc3scc(COCc4ccc(C(=O)O)cc4)c3c(=O)[nH]2)c1  remaining binding (cell-free assay; competition with immobilised ligand; 1 µM): 96.9%
CN(c1nccc(-c2cnn3ncccc23)n1)C1CC1  remaining binding (binding; 1 µM): 100%
Cn1cc(Cl)c2c(Oc3c(F)cc(Nc4cc(Cl)nc(N)n4)cc3F)ccnc21  remaining binding (cell-free assay; competition with immobilised ligand; 0.1 µM): 93%
O=C(c1ccc(Nc2ncc(Cl)c(-c3cc4ccccc4s3)n2)cc1)N1CCC(N2CCCC2)CC1  remaining binding (binding; competition with immobilised ligand; 1 µM): 27%
COc1ccnn2ncc(-c3ccnc(N(C)C)n3)c12  remaining binding (binding; 1 µM): 96%
O=C(NCc1ncc(C(F)(F)F)cc1Cl)c1ccc2c(c1)C1(CCS(=O)(=O)CC1)[C@H](C1CC1)N2S(=O)(=O)c1ccc(F)cc1  remaining binding (cell-free assay; competition with immobilised ligand; 1 µM): 100%
